Measured values pooled from the literature.
Compare with care: the assays were run in different laboratories.
Read-out: metabolic stability

CC(=O)Nc1cc(Nc2cc(NC3CC3)n3ncc(C#N)c3n2)ccc1N1CCC[C@H](O)C1 gave a scaled CLint of 511 mL/min/kg (male CD-1 mouse, hepatocytes; 1 µM, serum-free).
c1ccc(-c2nc(NCc3nccs3)c3ccccc3n2)nc1 has a microsomal CLint of 224 µL/min/mg (mouse, liver microsomes).
O=C(Nc1ccc(Cl)c(Cl)c1)c1ccc(N2CCNCC2)c([N+](=O)[O-])c1 gave a scaled CLint of 12 mL/min/kg (CD-1 mouse, liver microsomes; 1 µM, 1 h, pH 7.4).
N#Cc1ccccc1-c1nc(N2CCC(c3ccccn3)C2)c2ccccc2n1 (centres unmarked) gave a microsomal CLint of 717 µL/min/mg (mouse, liver microsomes).
With CC(=O)N(C)C1CCN(c2cc(F)cc(NC(=O)c3cc4c(F)ccc(C)c4[nH]3)c2)C1 (centres unmarked) the scaled CLint was 239 mL/min/kg (mouse, hepatocytes; 0.5 µM, 1 h).
The scaled CLint of O=C(Nc1cncc(-c2nc3ccccc3s2)c1)c1cc([N+](=O)[O-])c(N2CCNCC2)cc1Cl is reported as 10 mL/min/kg (CD-1 mouse, liver microsomes; 1 µM, 1 h, pH 7.4).
For c1ccc(-c2nc(Nc3ccn4nccc4c3)c3ccccc3n2)nc1, the microsomal CLint was 325 µL/min/mg (mouse, liver microsomes).
With Cc1cc(Cl)c(Cl)cc1NC(=O)c1cc([N+](=O)[O-])c(N2CCNCC2)cc1Cl the scaled CLint was 25 mL/min/kg (CD-1 mouse, liver microsomes; 1 µM, 1 h, pH 7.4).
With CO[C@@H](C[C@H]1C(C)=CC[C@@H]2[C@]3(C)C[C@H](O[C@@H]4O[C@@H](C)[C@H](OC(=O)c5cccc(O)c5)[C@@H](O[C@@H]5O[C@H](CO)[C@@H](O)[C@H](O)[C@H]5NC(C)=O)[C@H]4O)[C@@H](O)C(C)(C)[C@H]3CC[C@]21C)[C@H](N)C(=O)O the hepatocyte CLint was 4.69 µL/min/10⁶ cells (mouse, hepatocytes; 1 µM).
The scaled CLint of Cc1ccc(F)c2cc(C(=O)N[C@@H]3CCC[C@H](N4CCOCC4)C3)[nH]c12 is reported as 2170 mL/min/kg (mouse, hepatocytes; 0.5 µM, 1 h).
CN[C@@H]1CCCN(c2ccc(Nc3cc(NC4CC4)n4ncc(C#N)c4n3)cc2NC(C)=O)C1 gave a scaled CLint of 162 mL/min/kg (male CD-1 mouse, hepatocytes; 1 µM, serum-free).
